Series [1] in a line: Selectivity index, ratio of IC50 for African green monkey Vero cells to MIC=<90 for Mycobacterium tuberculosis. The note with it: read-out: Selectivity Index. The format is toxicity.
The test system of another series is Vero. As to the kind of experiment: Cytotoxicity against African green monkey Vero cells. The format is cell-based. The note with it: Chlorocebus sabaeus.
In series [2] the test system is Mycobacterium tuberculosis. As to the kind of experiment: Antibacterial activity against Mycobacterium tuberculosis by AlamarBlue assay. It counts as functional. On the technique in general: Resazurin is reduced to fluorescent resorufin, in cell work by metabolically active cells.
The test system of series [3] is Mycobacteroides abscessus. As to the kind of experiment: Antibacterial activity against Mycobacterium abscessus CIP104536 after 3 to 5 days by two fold serial dilution method. The format is functional. The gist of the method: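 Broth microdilution per CLSI in cation-adjusted Mueller–Hinton broth; exponential-phase inoculum 5 × 10^6 CFU/mL; two-fold serial dilutions from highest concentration, solvent wells as control; 30 °C for 3−5 days; MIC read visually and confirmed by absorbance at 560 nm; triplicate on three independent occasions.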

The nature of series [4]: Selectivity index, ratio of IC50 for African green monkey Vero cells to MIC for Mycobacterium abscessus CIP104536. The conditions noted are these: read-out: Selectivity Index. It counts as toxicity.
Series [5] relates to Mycobacterium tuberculosis. Kind of series: Inhibition of C-terminal His-tagged Mycobacterium tuberculosis Ag85C expressed in Escherichia coli C41 (DE3) at 2.5 to 50 uM after 1 hr by resorufin butyrate-based fluorescence assay. In short, it runs like this:
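Purified Ag85C mycolyltransferase activity measured with the fluorescent probe resorufin butyrate; compounds tested at 2.5 to 50 μM.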

Values after ≈ are worked out from the molar mass of the structure shown.

By IC50 is commonly meant the midpoint of a concentration-inhibition curve. One may read the MIC as the lowest concentration that inhibits growth of the organism.

Take `NNC(=O)c1ccncc1` [ISONIAZID]: in series [1], the selectivity ratio is above 6400. In the series on Vero, the IC50 is above 256 µg/mL. The “MIC=<90” value in series [2] turned out to be 0.04 µg/mL (≈ 0.292 µM).
In turn, `O=C(NC1CCCCCC1)c1cc2c(F)cc(F)cc2[nH]1` showed a minimum inhibitory concentration (MIC) in series [3] of 0.125 µg/mL (≈ 0.428 µM). Moreover, in series [2], the “MIC=<90” value amounted to 0.031 µg/mL (≈ 0.106 µM).
The matching figures for `O=C(NC1CCCCCCC1)c1cc2cc(Cl)ccc2o1`: 0.5 µg/mL (≈ 1.64 µM) and 8 µg/mL (≈ 26.2 µM).
With `O=C(NC12CC3CC(CC(C3)C1)C2)c1cc2c(Cl)cc(Cl)cc2[nH]1`, the selectivity ratio in series [4] was at least 1; in series [1], at least 8210. Moreover, the IC50 in the series with Vero was at least 32 µg/mL. The MIC in series [3] was above 32 µg/mL. Moreover, in series [2], the “MIC=<90” value turned out to be 0.0039 µg/mL (≈ 0.0107 µM).
In the case of `COc1cc(OC)c2cc(C(=O)NC3CCCCCC3)[nH]c2c1`, in series [3], inhibition of growth (MIC) required 1 µg/mL (≈ 3.16 µM). The “MIC=<90” value in series [2] was found to be 0.0625 µg/mL (≈ 0.198 µM).
With `O=c1c2ccccc2[se]n1-c1ccccc1`, in series [5], the inhibition entry was “Dose-dependent effect”.
`CC(C)=CCC/C(C)=C/CNC(=O)c1cc2c(Cl)cc(Cl)cc2[nH]1`: the minimal inhibitory concentration (MIC) in series [3] was above 32 µg/mL. Further, in series [2], the “MIC=<90” value amounted to 4 µg/mL (≈ 10.9 µM).
With `C[C@@H]1[C@@H](NC(=O)c2cc3c(F)cc(F)cc3[nH]2)C[C@H]2C[C@@H]1C2(C)C`, the selectivity ratio is at least 2 in series [4] and at least 16400 in series [1]. Besides, in the series with Vero, the IC50 was at least 64 µg/mL. Moreover, the minimum inhibitory concentration (MIC) in series [3] stood at 32 µg/mL (≈ 96.3 µM). The “MIC=<90” value in series [2] worked out at 0.0039 µg/mL (≈ 0.0117 µM).
Turning to `O=C(NC1Cc2ccccc2C1)c1cc2c(Cl)cc(Cl)cc2[nH]1`, in series [3], the minimum inhibitory concentration (MIC) is above 32 µg/mL. Further, in series [2], the “MIC=<90” value was 0.25 µg/mL (≈ 0.724 µM).
The matching figures for `Cc1cc(C)c2cc(CNC3CCCCCCC3)[nH]c2c1`: 0.5 µg/mL (≈ 1.76 µM) and 0.125 µg/mL (≈ 0.439 µM).
The matching figures for `CCCCCCCCNC(=O)c1cc2c(Cl)cc(Cl)cc2[nH]1`: above 32 µg/mL and 128 µg/mL (≈ 375 µM).
Consider `Cc1cc(C)c2cc(C(=O)NC3CCCCCC3)[nH]c2c1`, for which the results for the selectivity ratio in series [4] and in series [1] were 128 and 4100, respectively. In the series on Vero, the 50% inhibitory concentration (IC50) came to 16 µg/mL (≈ 56.3 µM). The lowest concentration to inhibit growth in series [3] (MIC) was 0.125 µg/mL (≈ 0.44 µM). In series [2], the “MIC=<90” value turned out to be 0.0039 µg/mL (≈ 0.0137 µM).
For the molecule `Cc1cc(C)c2[nH]c(C(=O)NC3CCCCCC3)cc2c1`, the MIC in series [3] was 0.25 µg/mL (≈ 0.879 µM). Moreover, the “MIC=<90” value in series [2] was 0.0625 µg/mL (≈ 0.22 µM).
For the molecule `C[C@@H]1[C@@H](NC(=O)c2cc3c(Cl)cc(Cl)cc3[nH]2)C[C@H]2C[C@@H]1C2(C)C`, the selectivity ratio in series [4] is 0.125; in series [1], 2050. In the series on Vero, this molecule showed a 50% inhibitory concentration (IC50) of 16 µg/mL (≈ 43.8 µM). In series [3], this molecule came in with a minimum inhibitory concentration (MIC) of 128 µg/mL (≈ 350 µM). For the same molecule, the “MIC=<90” value in series [2] came to 0.0078 µg/mL (≈ 0.0214 µM).
Taken in the same sequence, the figures for `O=C(NC1CCC2(CCCCC2)CC1)c1cc2c(Cl)cc(Cl)cc2[nH]1` were at least 2, at least 32800, at least 64 µg/mL, above 32 µg/mL and 0.001953 µg/mL (≈ 0.00515 µM).

(Values after ChEMBL document CHEMBL4014347, “Targeting Mycolic Acid Transport by Indole-2-carboxamides for the Treatment of Mycobacterium abscessus Infections” (J Med Chem, 2017).)
